From ChEMBL document CHEMBL1126681, “Novel acyclonucleotides: synthesis and antiviral activity of alkenylphosphonic acid derivatives of purines and a pyrimidine” (J Med Chem, 1993)
Converted amounts (≈) assume the structure as drawn. The source made the active and inactive calls. The calls are words filed in the database; no cut-off is given here.

Experiments:
MRC5 [1] = experiment: Compound was evaluated for the inhibition of cell replication of human fibroblast (MRC-5) cells; type: functional; details: read-out: CD50 (the source's name)
How it was run: (§1)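 Cytotoxicity in uninfected cells, measured as inhibition of DNA synthesis by [3H]thymidine incorporation. CD50 is the concentration giving 50% inhibition of cell replication.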

Cytomegalovirus [2] = experiment: Compound was evaluated for anti-herpesvirus activity against Cytomegalovirus (AD169) strain plaques in infected human fibroblast (MRC-5) cells; type: functional, organism-based; details: Human betaherpesvirus 5, MRC5
How it was run: (§2)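 Plaque-reduction assay in human fibroblast (MRC-5) cells infected with virus. IC50 is the compound concentration that halves the plaque count.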

[3] = Compound was evaluated for the inhibition of cell replication sheep choroid plexus (SCP) cells; type: functional; details: Ovis aries; read-out: CD50 (the source's name); how it was run: as §1
[4] = test system: Human immunodeficiency virus 1; experiment: Compound was evaluated for anti-retrovirus activity against HIV-1 (D34) Diagen strain; type: functional, organism-based
Visna-maedi virus [5] = experiment: Compound was evaluated for anti-retrovirus activity against Visna virus (K184) strain in infected sheep choroid plexus cells; type: functional
How it was run: (§3)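 Infected sheep choroid plexus (SCP) cells. MIC is the lowest concentration that completely prevents virus cytopathic effect.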

Human alphaherpesvirus 2 [6] = experiment: Compound was evaluated for anti-herpesvirus activity against Herpes simplex virus-2 (MS) strain; type: functional, organism-based; how it was run: as §2
Human alphaherpesvirus 1 [7] = experiment: Compound was evaluated for anti-herpesvirus activity against Herpes simplex virus-1 (SC16) strain; type: functional, organism-based
Human alphaherpesvirus 3 [8] = experiment: Compound was evaluated for anti-herpesvirus activity against Varicella Zoster virus (Ellen) strain; type: functional, organism-based; how it was run: as §2
[9] = Compound was evaluated for the inhibition of cell replication human peripheral blood lymphocytes (PBL's); type: functional; details: read-out: CD50 (the source's name); how it was run: as §1
Human alphaherpesvirus 2 [10] = experiment: Compound was evaluated for anti-herpesvirus activity against Herpes simplex virus-2 (MS) strain; Not active; type: functional, organism-based; how it was run: as §2
[11] = test system: Human immunodeficiency virus 1; experiment: Compound was evaluated for anti-retrovirus activity against HIV-1 (D34) Diagen strain; Not active; type: functional, organism-based
Human alphaherpesvirus 1 [12] = experiment: Compound was evaluated for anti-herpesvirus activity against Herpes simplex virus-1 (SC16) strain; Not active; type: functional, organism-based
Human alphaherpesvirus 3 [13] = experiment: Compound was evaluated for anti-herpesvirus activity against Varicella Zoster virus (Ellen) strain; Not active; type: functional, organism-based; how it was run: as §2
Cytomegalovirus [14] = experiment: Compound was evaluated for anti-herpesvirus activity against Cytomegalovirus (AD169) strain plaques in infected human fibroblast (MRC-5) cells.; type: functional, organism-based; details: Human betaherpesvirus 5, MRC5; how it was run: as §2
[15] = Second dissociation constant was determined; type: ADME
Visna-maedi virus [16] = experiment: Compound was evaluated for anti-retrovirus activity against Visna virus (K184) strain in infected sheep choroid plexus cells; Not active; type: functional, organism-based
Cytomegalovirus [17] = experiment: Compound was evaluated for anti-herpesvirus activity against Cytomegalovirus (AD169) strain plaques in infected human fibroblast (MRC-5) cells; Not active; type: functional, organism-based; how it was run: as §2
Human alphaherpesvirus 3 [18] = experiment: Compound was evaluated for anti-herpesvirus activity against Varicella Zoster virus (Ellen) strain.; type: functional, organism-based; how it was run: as §2
Human alphaherpesvirus 1 [19] = experiment: Compound was evaluated for anti-herpesvirus activity against Herpes simplex virus-1 (SC16) strain.; type: functional, organism-based
MRC5 [20] = experiment: Compound was evaluated for the inhibition of cell replication of human fibroblast (MRC-5) cells.; type: functional; details: read-out: CD50 (the source's name); how it was run: as §1
Human alphaherpesvirus 2 [21] = experiment: Compound was evaluated for anti-herpesvirus activity against Herpes simplex virus-2 (MS) strain.; type: functional, organism-based; how it was run: as §2
Cytomegalovirus [22] = experiment: Compound was evaluated for anti-herpes virus activity against Cytomegalovirus (AD169) strain plaques in infected human fibroblast (MRC-5) cells; Not active; type: functional, organism-based; how it was run: as §2
[23] = Compound was evaluated for the inhibition of DNA synthesis in uninfected cells; type: functional; details: read-out: CD50 (the source's name); how it was run: as §1
[24] = Compound was evaluated for the inhibition of cell replication sheep choroid plexus (SCP) cells.; type: functional; details: Ovis aries; read-out: CD50 (the source's name); how it was run: as §1
PBL = experiment: Compound was evaluated for the inhibition of cell replication human peripheral blood lymphocytes (PBL's).; type: functional; details: read-out: CD50 (the source's name); how it was run: as §1
Visna-maedi virus [25] = experiment: Compound was evaluated for anti-retrovirus activity against Visna virus (K184) strain in infected sheep choroid plexus cells.; type: functional; how it was run: as §3

| SMILES | CC50 (MRC5 [1]) [µM] | CC50 [3] [µM] | MIC (Visna-maedi virus [5]) [µM] | IC50 (Human alphaherpesvirus 2 [6]) [µM] | IC50 (Human alphaherpesvirus 3 [8]) [µM] | IC50 (Human alphaherpesvirus 1 [12]) | MIC (Visna-maedi virus [16]) | also measured |
| --- | --- | --- | --- | --- | --- | --- | --- | --- |
| Nc1nc(O)c2ncn(OCC/C=C/P(=O)(O)O)c2n1 | 0.1 | 0.13 | < 0.01 | < 10 | < 10 |  |  | IC50 (Cytomegalovirus [2]): 0.53 µM; IC50 [4]: 0.1 µM; IC50 (Human alphaherpesvirus 1 [7]): < 10 µM; CC50 [9]: 0.23 µM |
| Nc1nc(O)c2ncn(OCC/C=C\P(=O)(O)O)c2n1 | 26 | 11.7 | 0.1 (≈ 0.0301 µg/mL) |  |  | Not Active |  | IC50 (Human alphaherpesvirus 2 [10]): Not Active; IC50 [11]: Not Active; IC50 (Human alphaherpesvirus 3 [13]): Not Active; IC50 (Cytomegalovirus [14]): 178 µM |
| Nc1nc(O)c2ncn(CC/C=C/P(=O)(O)O)c2n1 | 4.5 | 1.3 | 0.35 (≈ 0.0998 µg/mL) | 90 | 190 | Not Active |  | IC50 (Cytomegalovirus [2]): 52 µM; IC50 [11]: Not Active |
| Nc1nc(O)c2ncn(OC(/C=C/P(=O)(O)O)CO)c2n1 (stereo not drawn) |  |  |  |  |  |  | inactive | pKa ([15]; read-out: pKa E2): 6.6 |
| Nc1ncnc2c1ncn2CC(/C=C/P(=O)(O)O)CO (stereo not drawn) | 189 |  |  | 91 | 16 |  |  | IC50 (Cytomegalovirus [2]): 35 µM; IC50 [11]: Not Active; IC50 (Human alphaherpesvirus 1 [7]): 137 µM |
| Nc1ncnc2c1ncn2OC(/C=C/P(=O)(O)O)CO (stereo not drawn) |  |  |  |  |  |  | inactive |  |
| Nc1nc(O)c2ncn(CC(/C=C/P(=O)(O)O)CO)c2n1 (stereo not drawn) | 20 |  |  | 66 | 17 |  |  | IC50 (Cytomegalovirus [2]): < 9 µM; IC50 [11]: Not Active; IC50 (Human alphaherpesvirus 1 [7]): 60 µM |
| Nc1ncnc2c1ncn2OCC/C=C/P(=O)(O)O | 330 |  | 82 (≈ 23.4 µg/mL) |  |  | Not Active |  | IC50 (Cytomegalovirus [17]): Not Active; IC50 [4]: 10.2 µM; IC50 (Human alphaherpesvirus 2 [10]): Not Active; IC50 (Human alphaherpesvirus 3 [13]): Not Active; CC50 [9]: 130 µM |
| Nc1nc2c(ncn2COCCO)c(=O)[nH]1 [ACYCLOVIR] |  |  |  |  |  |  |  | IC50 (Human alphaherpesvirus 3 [18]): 21 µM; IC50 (Human alphaherpesvirus 1 [19]): 3.9 µM; CC50 (MRC5 [20]): 355 µM; IC50 (Human alphaherpesvirus 2 [21]): 4.3 µM; IC50 (Cytomegalovirus [14]): 93 µM |
| Nc1nc(N)c2ncn(CC/C=C/P(=O)(O)O)c2n1 | 222 | 95 | 2.1 (≈ 0.597 µg/mL) |  |  | Not Active |  | IC50 [4]: 9.8 µM; IC50 (Human alphaherpesvirus 2 [10]): Not Active; IC50 (Cytomegalovirus [22]): Not Active; IC50 (Human alphaherpesvirus 3 [13]): Not Active |
| Nc1ncnc2c1ncn2CC/C=C/P(=O)(O)O | 260 | 137 | 20 (≈ 5.38 µg/mL) |  |  | Not Active |  | IC50 (Cytomegalovirus [17]): Not Active; IC50 (Human alphaherpesvirus 2 [10]): Not Active; IC50 [11]: Not Active; IC50 (Human alphaherpesvirus 3 [13]): Not Active |
| C=C(/C=C/P(=O)(O)O)Cn1cnc2c(O)nc(N)nc21 |  |  |  |  |  |  | inactive |  |
| Nc1ncnc2c1ncn2OCCOCP(=O)(O)O | 173 | 173 | 8 (≈ 2.31 µg/mL) | 270 | 280 | Not Active |  | IC50 (Cytomegalovirus [17]): Not Active; IC50 [4]: 0.24 µM |
| Nc1ncnc2c1ncn2CC/C=C\P(=O)(O)O |  |  |  |  |  |  | inactive |  |
| Nc1nc(O)c2ncn(OCC(/C=C/P(=O)(O)O)CO)c2n1 (stereo not drawn) | 19 |  |  | 177 | 15 |  |  | IC50 (Cytomegalovirus [2]): 44 µM; IC50 [4]: 8.9 µM; IC50 (Human alphaherpesvirus 1 [7]): 295 µM |
| Nc1nc2c(ncn2CC/C=C\P(=O)(O)O)c(=O)[nH]1 |  |  |  |  |  |  | inactive |  |
| Nc1nc2c(ncn2CCOCP(=O)(O)O)c(=O)[nH]1 [GS-438] |  |  |  |  |  |  |  | pKa [15]: 6.5; CC50 [23]: 8.6 µM |
| Nc1ccn(OC(/C=C/P(=O)(O)O)CO)c(=O)n1 (stereo not drawn) |  |  |  |  |  |  | inactive |  |
| Cc1cn([C@H]2C[C@H](N=[N+]=[N-])[C@@H](CO)O2)c(=O)[nH]c1=O [ZIDOVUDINE] |  |  |  |  |  |  |  | CC50 [24]: > 370 µM; CC50 (PBL): 13 µM; CC50 (MRC5 [20]): 72 µM; MIC (Visna-maedi virus [25]): 5.6 µM (≈ 1.5 µg/mL) |
